# Assay results from PubChem BioAssay AID504382 (The Scripps Research Institute Molecular Screening Center, 2011).
# Out of some 2,500 compounds screened, about 460 (18%) were called active. These entries were drawn from the full list. A number with no mark means an inactive call.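 How the source made its calls: active means mean activation above a cutoff of low control average plus 3 SD from the earlier screen (cut at about 12% in these data); inactive means the rest.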
# Experiment: IANBD-channel fluorescence artefacts in buffer – biochemical, artefact control for cardiac RTF calcium sensitizer project, confirmation (AID 504382)
# Conditions: IANBD fluorescence interference counterscreen, EC20 Ca2+, at 7.2 µM, hits give high values, scaled: EC20 calcium 0, EC100 calcium 100
# Method in brief: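 Technique: fluorescence, 480/540 nm / Medium: MOPS-based buffer with KCl, MgCl2, EGTA, NTA, DTT, pH 7.2 / Probe or stimulus: calcium at EC20 level, 0.472 mM final / Repeats: triplicate wells per compound / Times: 15 min compound exposure at 25 °C / Measure: compound fluorescence interference relative to control well signal range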
row,SMILES,fluorescence artifact activation
1,Cc1ccc2c(c1)CCCN2CC(=O)N(C)c1c(N)n(Cc2ccccc2)c(=O)[nH]c1=O,-0.05%
2,CC(C)(C)OC(=O)[C@H](Cc1ccccc1)NC(=O)c1nc[nH]c1C(=O)NCc1ccccc1,4.14%
3,O=C(NCc1ccc(OC(F)(F)F)cc1)c1cccc2c1C(=O)c1ccc(N3CCCCC3)cc1S2(=O)=O,0.89%
4,C=CCNc1nnc(SCC(=O)N2CCC(C(N)=O)CC2)s1,2.23%
5,O=C1CSC(=S)N1c1ccc(O)cc1,0.03%
6,O=C(CSc1nc2ccccc2s1)NNC(=S)Nc1ccccc1,193% (active)
7,COc1ncnc2c1N=C1CC(C)(C)CC(N)=C1S2,17.8% (active)
8,CCOC(=O)CC1=NS(=O)(=O)c2ccccc2N1,2.81%
9,Cn1nnnc1SCCOc1ccc(C#N)cc1,-0.03%
10,Cc1cc(C)c2c(SC(C)C)nc(N)nc2n1,5.3%
11,CN(C)c1ccc(/C=C/c2nc3ccccc3c(=O)n2CCO)cc1,127% (active)
12,Cc1ccc2oc3c(SCc4nc5ccccc5[nH]4)nc(C)nc3c2c1,6.37%
13,Cc1cc(=O)n2nc(N3CCCC3C(=O)Nc3ccc(C(C)C)cc3)sc2n1 (centres undefined),166% (active)
14,CCOc1ccc(NC(=O)C2CC(=O)N=C(N)S2)cc1 (centres undefined),0.11%
15,Cn1cccc1/C=C1\SC(=S)N(CC(=O)O)C1=O,3.44%
16,Cc1ccc(OCCCC(=O)NC2CCCCC2)cc1,0%
17,COc1cccc2c1C(=O)c1c(O)c3c(c(O)c1C2=O)CC(O)(C(C)=NNC(=O)c1ccc(Cl)c(Cl)c1)CC3OC1CC(N)C(O)C(C)O1 (centres undefined),0.12%
18,CCOC(=O)CN1C(=O)S/C(=C/C=C/c2ccc(N(C)C)cc2)C1=O,-0.03%
19,COc1ccc(CN=C2NC(=O)CC(C(=O)Nc3ccc(F)cc3)S2)cc1 (centres undefined),1.74%
20,COc1ccc(Br)cc1S(=O)(=O)Nc1ncccc1C,24.7% (active)

row,SMILES,fluorescence artifact activation
1,O=C1c2cccc3c(O)ccc(c23)C(=O)N1Cc1ccccc1,11.9% (active)
2,COc1cc(N2CCCC2)c(OC)cc1/C=C(/C#N)c1ccc(Br)cc1,0.93%
3,CN(/N=C/c1ccc(O)cc1O)c1ncc(C(F)(F)F)cc1Cl,0.11%
4,Cc1[nH]c(=S)c(C#N)c(C)c1CCC#N,10.6%
5,O=C1S/C(=C/c2ccc(N3CCOCC3)o2)C(=O)N1Cc1c(F)cccc1Cl,5.76%
6,CCOC(=O)c1sc(-c2ccc(F)cc2)cc1NC(=O)Nc1ccccc1OC,7.09%
7,CC(=O)Oc1ccc(NC(=O)Cc2ccccc2)c(C(=O)O)c1,4.96%
8,CCN1/C(=C/c2ccc3cc(C)ccc3[n+]2CC)Sc2ccc3sccc3c21,0.99%
9,CCOc1ccc(C(C(=O)NC2CCCCC2)N(C(=O)Cc2cccs2)c2ccc(-n3cnnn3)c(OC)c2)cc1 (centres undefined),0.09%
10,CCOc1cc(/C=C2\N=C(SC(C)C(N)=O)N(c3ccc(OC(F)F)cc3)C2=O)ccc1O (centres undefined),3.79%
11,Cc1ccc(S(=O)(=O)c2c(N)n(Cc3ccco3)c3nc4ccccc4nc23)cc1,0.24%
12,COc1cc(/C=C2\Oc3cc(O)ccc3C2=O)ccc1O,0.16%
13,O=c1[nH]c2c(s1)C=Nc1ccccc1N2,0.01%
14,CCN1C(=O)/C(=C/C=C2/CCCN2C)OC1=S,0.08%
15,Cc1ccc(NC(=O)C(OC(=O)c2ccc(F)cc2)c2ccccc2)cc1Cl (centres undefined),-0.03%
16,COc1ccc(N=Cc2cc3c(cc2O)OC(N)=C(C#N)C3c2ccccc2)cc1 (centres undefined),32.9% (active)
17,Cc1cccc(N2C(=O)c3cccc4c(N)ccc(c34)C2=O)c1,0.02%
18,O=C(Nc1nccs1)C1CCN(S(=O)(=O)c2ccccc2)CC1,461% (active)
19,CCOC(=O)C1=C(C)NC(C)=C(C(=O)OCC)C1c1ccco1,0.15%
20,Cc1cc(C(=O)NNC(=S)Nc2ccccc2C)cs1,1.65%

row,SMILES,fluorescence artifact activation
1,Nc1ccc2nc3c(=O)n(C4CCCCC4)c(=O)[nH]c3nc2c1,1.78%
2,CCN1CCN(c2c(/C=C3\SC(=S)N(Cc4ccco4)C3=O)c(C)c(C#N)c(=O)n2C)CC1,0.03%
3,CC(=O)Nc1ccc2cc3ccc(NC(C)=O)cc3nc2c1,11.6%
4,CC1CCN(c2ccc3c(c2)S(=O)(=O)c2cccc(C(=O)NC4CCCCC4)c2C3=O)CC1,0.04%
5,CSc1cccc(NC(=O)c2ccc(Cl)nc2)c1,-0.04%
6,C/C(=N\Nc1ccc([N+](=O)[O-])cc1[N+](=O)[O-])c1cccnc1,0.07%
7,Cc1ccnc2nc(C(=O)OCC(=O)NCCc3ccccc3)nn12,7.51%
8,N#C/C(=C\c1ccc(N2CCOCC2)o1)c1nc2ccccc2[nH]1,14.2% (active)
9,Cc1nc(NC(=O)C(Cl)Cl)sc1C(=O)N(C)C,0.56%
10,O=C(COC(=O)/C=C/c1ccc(Cl)cc1)NCCN1C(=O)CSC1=O,-0.09%
11,O=C(NC1CCCCC1)c1cccc2c1C(=O)c1ccc(N3CCC(Cc4ccccc4)CC3)cc1S2(=O)=O,0.54%
12,COc1ccc(-n2nc3c(N4CCC(C(=O)NCc5ccco5)CC4)nnc(C)c3c2C)cc1,0.15%
13,O=C(COC(=O)c1ccc(S(=O)(=O)N2CCCC2)cc1)NCc1ccco1,0.32%
14,N#C/C(=C/c1ccc(N2CCCCCC2)o1)c1cccc(F)c1,33.8% (active)
15,Nc1c(S(=O)(=O)c2ccccc2)c2nc3ccccc3nc2n1/N=C/c1ccco1,-0.02%
16,C/C(=N\NC(=O)c1ccccc1)c1ccc(NC(=O)c2cccs2)cc1,0.85%
17,O=C(N/N=C/c1c(O)ccc2ccccc12)c1cccc(C(F)(F)F)c1,53.1% (active)
18,Cc1ccc(C)c(S(=O)(=O)N2CCCC2CNC(=O)C(=O)NC2CC2)c1 (centres undefined),0.11%
19,C(=N\Nc1nnnn1-c1ccccc1)/c1ccncc1,0.02%
